In paper PMC7231760 (International Journal of Nanomedicine, 2020):

Columns and labels:
HCV NS3 helicase = HCV NS3 helicase (Hepatitis C virus genotype 1a, UniProt P27958); assay: Anti-HCV NS3 helicase assay; type: biochemical
Procedure, shortened: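 Test samples were dissolved in DMSO; thioflavin S or 0.8% DMSO served as controls. ATP was added from a 5 mM solution. Fluorescence was read at t0 and after 1 h at 25°C. Ratio_RFU = RFU_t60/RFU_t0, and percent inhibition was calculated.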

HCV NS3 protease = HCV NS3 protease (Hepatitis C virus, UniProt P27958); assay: Anti-HCV NS3 protease assay; type: biochemical; settings: SNPs of total extract and petroleum ether fraction, controls (Table 2)
HCV NS3 protease, sequence (P27958 1027-1657): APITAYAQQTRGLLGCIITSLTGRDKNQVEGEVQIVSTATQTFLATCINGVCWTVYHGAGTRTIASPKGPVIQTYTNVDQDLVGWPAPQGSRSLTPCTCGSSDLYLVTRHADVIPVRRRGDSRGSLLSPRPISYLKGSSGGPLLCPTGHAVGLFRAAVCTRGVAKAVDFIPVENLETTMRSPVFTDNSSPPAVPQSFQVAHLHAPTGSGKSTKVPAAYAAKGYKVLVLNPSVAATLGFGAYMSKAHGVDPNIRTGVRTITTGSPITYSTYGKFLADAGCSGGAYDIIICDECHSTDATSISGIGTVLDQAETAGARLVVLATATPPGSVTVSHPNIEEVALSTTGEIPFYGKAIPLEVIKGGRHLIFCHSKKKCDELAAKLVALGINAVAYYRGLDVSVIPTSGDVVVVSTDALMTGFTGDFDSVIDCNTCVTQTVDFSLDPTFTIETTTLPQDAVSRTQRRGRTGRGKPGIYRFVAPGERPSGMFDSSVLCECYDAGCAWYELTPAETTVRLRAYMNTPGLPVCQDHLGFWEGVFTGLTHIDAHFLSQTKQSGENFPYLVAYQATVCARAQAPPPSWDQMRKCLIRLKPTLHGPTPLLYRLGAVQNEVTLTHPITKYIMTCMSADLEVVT

HCV NS3 helicase, sequence (P27958 1192-1657 limits assumed): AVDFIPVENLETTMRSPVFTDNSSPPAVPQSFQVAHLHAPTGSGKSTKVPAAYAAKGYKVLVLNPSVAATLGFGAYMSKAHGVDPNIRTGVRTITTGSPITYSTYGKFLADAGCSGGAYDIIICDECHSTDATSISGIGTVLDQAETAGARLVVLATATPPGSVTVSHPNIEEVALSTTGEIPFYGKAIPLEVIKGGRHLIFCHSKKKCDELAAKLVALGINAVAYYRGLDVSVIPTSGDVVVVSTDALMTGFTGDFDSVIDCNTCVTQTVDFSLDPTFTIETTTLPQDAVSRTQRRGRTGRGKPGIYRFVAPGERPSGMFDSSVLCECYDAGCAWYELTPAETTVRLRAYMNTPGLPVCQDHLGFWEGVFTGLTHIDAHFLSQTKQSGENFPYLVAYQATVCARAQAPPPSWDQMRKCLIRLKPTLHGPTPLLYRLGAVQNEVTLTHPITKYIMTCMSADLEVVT

| Structure (SMILES) | IC50 (HCV NS3 helicase) [µM] | IC50 NS3 Helicase (HCV NS3 helicase; SNPs of total extract and petroleum ether fraction, controls (Table 2)) [µg/mL] | IC50 NS3 Protease (HCV NS3 protease) [µg/mL] |
| --- | --- | --- | --- |
| NC(=O)c1ncn([C@@H]2O[C@H](CO)[C@@H](O)[C@H]2O)n1 [Ribavirin] | 19.1 |  |  |
| O=[N+]([O-])[O-].[Ag+] [AgNO3] |  | 77.72 ± 4.57 | 52.67 ± 0.33 |
